Source: PubChem BioAssay (Sanford-Burnham Center for Chemical Genomics)
NRP1-CendR mod: alters CendR peptide binding to human NRP-1; hit rate 0.85% among 360,000; AID 602438; inhibition, % at 25 µM; FAM-RPARPAR peptide binding to NRP-1, fluorescence polarization; O14786;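 active = inhibition or corrected inhibition above about 18%, plus a signal ratio from 0.5 to 1.5, limit read from the data, passing the limit was not always enough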
Target sequence (O14786 whole entry, looked up): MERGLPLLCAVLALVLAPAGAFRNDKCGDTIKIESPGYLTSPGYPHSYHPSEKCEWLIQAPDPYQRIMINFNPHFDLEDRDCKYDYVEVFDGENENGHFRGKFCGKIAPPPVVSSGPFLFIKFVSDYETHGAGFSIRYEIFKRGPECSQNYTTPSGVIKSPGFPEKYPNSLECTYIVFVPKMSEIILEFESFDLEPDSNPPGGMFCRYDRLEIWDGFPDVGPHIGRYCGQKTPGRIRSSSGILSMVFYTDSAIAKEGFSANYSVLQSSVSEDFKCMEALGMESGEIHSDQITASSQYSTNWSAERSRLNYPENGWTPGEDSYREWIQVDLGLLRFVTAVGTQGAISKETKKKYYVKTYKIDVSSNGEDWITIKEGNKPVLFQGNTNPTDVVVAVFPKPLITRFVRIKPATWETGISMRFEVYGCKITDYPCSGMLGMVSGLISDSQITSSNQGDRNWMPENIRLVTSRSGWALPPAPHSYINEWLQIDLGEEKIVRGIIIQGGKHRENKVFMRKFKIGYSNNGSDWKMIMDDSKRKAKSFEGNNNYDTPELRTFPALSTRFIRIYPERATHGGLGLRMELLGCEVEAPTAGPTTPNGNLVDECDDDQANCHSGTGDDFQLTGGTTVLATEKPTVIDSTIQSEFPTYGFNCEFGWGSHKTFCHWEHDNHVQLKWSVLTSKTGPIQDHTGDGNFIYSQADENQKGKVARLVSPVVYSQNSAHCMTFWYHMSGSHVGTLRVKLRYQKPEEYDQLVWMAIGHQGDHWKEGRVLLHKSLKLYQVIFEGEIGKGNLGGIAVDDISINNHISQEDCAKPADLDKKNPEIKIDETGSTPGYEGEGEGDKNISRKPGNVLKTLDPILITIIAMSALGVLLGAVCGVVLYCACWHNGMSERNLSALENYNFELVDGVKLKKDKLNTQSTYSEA
MT1-MMP act inh: blocks activation of human MT1-MMP | P50281 | HT1080 RFP-PRO-GFP cells, GFP/RFP ratio fluorescence, overnight; percent of plate control window, DMSO zero | GFP/RFP ratio change, % at 20 µM | hit rate 0.061% among 360,000;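 active = GFP/RFP ratio change of at least 30% with cell ATP level not reduced by more than half and red fluorescence within 50% of control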
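Assay system: HT1080 cells carrying an RFP-PRO-GFP reporter | Dosing: Single dose of 20 µM compound, 1% DMSO final | Incubation: Cells overnight before dosing, compound overnight, 37 °C, 5% CO2 | Evaluation: GFP/RFP fluorescence ratio | Control set: DMSO and RFP-L50D-GFP cell wells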
iPSC survival up: hiPSC single-cell survival enhancement | ATPlite luminescence; 100% = ROCK inhibitor wells, 0% = DMSO | survival enhancement, % at 20 µM | hit rate 0.044% among 360,000 | AID 602274; in the data active = survival enhancement above about 18%;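 note: cells exposed to compounds for 16 hours before the ATP read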
SKN-1 inh: blocks SKN-1 activity in C. elegans; C. elegans VP596 Pgst-4::GFP/RFP ratio, acrylamide-induced, 24 h; hit rate 0.49% among 360,000; inhibition, % at 21.8 µM;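 active = interference check ratio from 0.5 to 1.5 plus GFP to RFP signal ratio inhibition reaching or exceeding a fixed threshold, cut at about 30% in these data, passing the limit was not always enough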
The depositor's hits bear a star; . = no result given. The list is not random: actives were taken first. Their share in the collection is about 1.4%.

SMILES	NRP1-CendR mod	MT1-MMP act inh	iPSC survival up	SKN-1 inh
CC(=O)N1CCN(c2ccc(NCc3ccccc3)cc2)CC1	15	9	-3	38*
Cc1ccccc1CN1C(=O)CS/C1=N/N=C/c1ccco1	29*	1	0	4
Cc1nc(Nc2ccc(S(N)(=O)=O)cc2)oc1C	26*	4	-2	-19
Cc1cccc2cc(C#N)c(SCc3nnc(-c4ccccc4[N+](=O)[O-])o3)nc12	32*	-10	2	-10
COc1cccc(-c2cc(C(=O)Nc3nc4ccccc4s3)c3ccccc3n2)c1	-28	-18	0	46*
CCSc1ncc(/C=N/Nc2ccccc2)n1C	0	4	-1	45*
COc1ccc(Br)cc1CNC(=O)CCc1nc(-c2ccc(C)cc2)no1	23*	-2	2	14
Cc1cc(NC(=O)CCc2ccc(C)o2)no1	-11	3	4	31*
O=C1CC(Cc2ccc(Cl)cc2)C(=O)N1c1ccncc1 (stereo not drawn)	-4	1	2	4
Cc1c(CN2CCC(n3nccc3NC(=O)c3cccc(F)c3)CC2)cnn1C	19	3	1	1
Cc1ccc(C(=O)CCC(=O)Nc2cccc(C(F)(F)F)c2)cc1	26*	10	-2	-10
OC(c1ccc(F)cc1)c1nc(-c2ccncc2)cs1 (stereo not drawn)	2	7	-4	-12
CCOC(=O)c1sc(NC(=O)CN2CC(C)OC(C)C2)nc1C (stereo not drawn)	14	-1	-1	35*
Cc1ccc2nc(NC(=O)c3ccccn3)sc2c1	10	5	-2	11
Cc1ccc(-c2nc(CSCC(=O)NCc3cccnc3)c(C)o2)cc1	7	7	2	-9
O=C(Oc1ccc(Br)cc1)c1n[nH]c(=O)c2ccccc12	5	4	-1	11
CN1/C(=C/C(=S)NC(=O)C2CCC2)C(C)(C)c2ccccc21	-25	-17	0	41*
C/C=C/c1ccc(OCCOc2ccc(C=O)cc2)c(OC)c1	-2	1	-2	-11
Cc1ccnc(NC(=O)CCN2C(=O)c3ccccc3S2(=O)=O)n1	4	-1	0	20
COc1ccc(C(=O)OCC(=O)N2CCN(S(=O)(=O)c3ccc(C)cc3)CC2)cc1[N+](=O)[O-]	26*	0	0	-8
Cc1ccc(NC(=O)CS(=O)CC(=O)N(CC(=O)NC2CCCC2)c2cccc(C)c2C)cc1 (stereo not drawn)	-4	3	-1	9
Cn1c(SCC(=O)Nc2ccccc2F)nc2c(c1=O)SCC2	12	-2	-1	9
FC(F)(F)c1cc(-c2ccccc2)nc(NC2CCCC2)n1	2	-11	-1	37*
O=C(NCc1cccs1)c1ccc(-c2ccc(F)c(F)c2)c2ccoc12	-9	5	-4	16
Cn1nc(-c2ccccc2)c(CSc2ccccc2Cl)c1Cl	5	-5	1	-1
SMILES	NRP1-CendR mod	MT1-MMP act inh	iPSC survival up	SKN-1 inh
CCOC(=O)C1(Cc2ccccc2C)CCCN(C(=O)c2sccc2C)C1 (stereo not drawn)	10	-1	0	11
CCOc1cc(-c2ccc(N)c(OCC)c2)ccc1N	43*	-20	-1	8
Cc1nn(-c2ccccc2)c(C)c1NC(=O)COC(=O)CCc1ccccc1	2	0	0	22
COc1ccc(-c2cn(CCO)c(-c3ccc(Cl)nc3)n2)cc1	18*	3	-2	6
CCc1ccc(NC(=O)N(Cc2ccco2)C(C)c2cccs2)cc1 (stereo not drawn)	32*	7	-2	-15
Cc1cc(C)c(OCC(=O)NCC2CCCO2)c(C)c1 (stereo not drawn)	-4	1	0	-2
CCOc1ccc(C(C)=O)cc1CC(C(N)=O)C(N)=O	8	4	1	-25
CCOC(=O)C1=C(CN2CCSCC2)NC(=O)NC1c1cccc([N+](=O)[O-])c1 (stereo not drawn)	-5	2	0	-3
Nc1cc2c3c(cccc3c1)C(=O)N(CCN1CCCC1)C2=O	32*	-28	0	12
Nc1cccc2cnccc12	9	9	-1	22
CCOC(=O)N1C2=NC(C(=O)OC)=C(C(=O)OC)[C@@H]3N(C)c4ccc(OC)cc4[C@]23C[C@H]1C(=O)OC	25*	4	-1	1
COCCn1cc(C(=O)NCc2cccs2)c2c3ccccc3n(C)c2c1=O	-18	0	1	41*
O=C(Cn1cnc2c(OCc3ccccc3)ncnc21)NCCN1CCOCC1	-11	5	-1	2
COc1ccc(-n2nnnc2C(CCc2ccccc2)N2CCN(C/C=C/c3ccccc3)CC2)cc1 (stereo not drawn)	24*	-2	0	-8
CC(C)NC(=O)C1(C)CSCC(=O)N1CCCN1CCOCC1 (stereo not drawn)	5	0	.	35*
N/C(=N\OC(=O)c1ccc(Br)cc1)c1ccncc1	2	2	-2	24
CCOC(=O)Nc1nc(-c2ccc(F)cc2F)cs1	2	0	-1	56*
Cc1ccc(C)c(OCC(=O)N/N=C/c2c(C)nn(-c3ccccc3)c2Cl)c1C	3	-10	0	1
CCCCC1=CC2=CC(=O)C(C)(OC(=O)CC)C(=O)C2=CN1Cc1ccco1 (stereo not drawn)	10	3	-2	8
N#C/C(=C\c1ccc(Cl)cc1Cl)c1n[nH]c(Cn2cncn2)n1	-4	-6	2	44*
CCC(Oc1ccccc1)C(=O)N1CCN(CC)CC1 (stereo not drawn)	8	-2	-2	-1
COc1ccc(NC(=O)c2nc[nH]c2C(=O)N2CCC(C)CC2)cc1	25*	12	-1	7
CCOC(=O)c1c(-c2cccs2)csc1NC(C)=O	8	6	2	-2
CCCCC(C(=O)NC(C)c1ccccc1)C(=O)NC(C)c1ccccc1 (stereo not drawn)	12	2	-1	-6
CCOc1cc(NC(=S)NCC2CCCO2)c(OCC)cc1NC(=O)c1ccc(OC)cc1 (stereo not drawn)	-8	0	3	-9
SMILES	NRP1-CendR mod	MT1-MMP act inh	iPSC survival up	SKN-1 inh
CC(=O)N1N=C(c2c(-c3ccccc3)c3cc(C)ccc3[nH]c2=O)CC1c1ccco1 (stereo not drawn)	-3	-4	-1	4
Cc1c(C(=O)/C=C/c2cccs2)oc2ccc(F)cc12	-5	-10	-2	52*
CC(C)C1OC2(C)OC(=N)C1(C#N)C(C#N)(C#N)C2c1ccccc1 (stereo not drawn)	-14	-11	0	42
O=C(CSc1nnc(COc2ccc(Cl)cc2)o1)NC1CC2CCC1C2 (stereo not drawn)	6	0	1	39*
Cc1ccc(NC(=O)c2ccccc2)cc1	10	8	-2	29
Cc1onc(-c2ccccc2)c1C(=O)Nc1nc2c(s1)C(=O)CC(C)(C)C2	-1	4	-1	40*
Cc1ccc(NC(=O)C2CCN(C(=O)c3ccco3)CC2)cc1C	0	1	0	6
COc1ccc(C(C(=O)NC2CCCC2)N(C(=O)c2snc(C(N)=O)c2N)c2ccccc2OC)cc1OC (stereo not drawn)	32*	-3	0	12
Cc1ccc(COn2c(-c3ccc(Cl)cc3Cl)nc3ncccc32)cc1	33*	-7	0	21
c1ccc(C(c2nnnn2Cc2ccco2)N2CCN(c3nc4ccccc4s3)CC2)cc1 (stereo not drawn)	46*	-11	-1	5
